Reference: ChEMBL document CHEMBL3259614, “Design, synthesis, and structure-activity relationship studies of novel fused heterocycles-linked triazoles with good activity and water solubility” (J Med Chem, 2014)
Values after ≈ are worked out from the molar mass of the structure shown.

Key:
Candida albicans [1] = experiment: Antimicrobial activity against Candida albicans Y0109 after 24 hrs by serial dilution method; format: functional; details: Y0109, 24 h
Outline: (§1)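 Broth serial dilution MIC in 96-well plates following NCCLS/CLSI methods. Compounds were dissolved in DMSO and serially diluted in growth medium, with incubation at 35 °C. […] C. parapsilosis 22019 served as the quality-control strain in each assay.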

Candida parapsilosis = experiment: Antimicrobial activity against Candida parapsilosis 22019 after 24 hrs by serial dilution method; format: functional; details: Lodderomyces parapsilosis, 22019, 24 h; outline: as §1
Nakaseomyces glabratus = experiment: Antimicrobial activity against Candida glabrata 537 after 24 hrs by serial dilution method; format: functional; details: Nakaseomyces glabratus, 537, 24 h; outline: as §1
Candida albicans [2] = experiment: Antimicrobial activity against Candida albicans SC5314 after 24 hrs by serial dilution method; format: functional; details: SC5314, 24 h; outline: as §1
Cryptococcus neoformans = experiment: Antimicrobial activity against Cryptococcus neoformans 32609 after 72 hrs by serial dilution method; format: functional; details: Cryptococcus neoformans, 32609, 72 h; outline: as §1
Aspergillus fumigatus = experiment: Antimicrobial activity against Aspergillus fumigatus 7544 after 48 hrs by serial dilution method; format: functional; details: Aspergillus fumigatus, 7544, 48 h; outline: as §1
[3] = Aqueous solubility of the compound in phosphate buffer at pH 7.4; format: physicochemical
Outline: (§2)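 Excess solid was stirred for 3 h in pH 1.2 hydrochloric acid or pH 7.4 phosphate buffer, then filtered through 0.45 μm. Absorbance at the UV maximum was compared with a methanol standard, C′ = A′C/A, with values reported in mg/mL. Determined at 30 °C; mean ± SD, n = 3.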

Candida albicans [4] = experiment: Antimicrobial activity against fluconazole-resistant Candida albicans J38 after 24 hrs by serial dilution method; format: functional; details: J38, 24 h
Outline: (§3)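 Broth serial-dilution MIC in 96-well plates following NCCLS guidance. Compounds were dissolved in DMSO and serially diluted in growth medium. Clinical isolates came from a hospital collection. […] C. parapsilosis ATCC 22019 served as the quality-control strain in each assay.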

[5] = Aqueous solubility of the compound in hydrochloric acid solution at pH 1.2; format: physicochemical; outline: as §2
Candida albicans [6] = experiment: Antimicrobial activity against fluconazole-resistant Candida albicans 100 after 24 hrs by serial dilution method; format: functional; details: Candida albicans, 100, 24 h; outline: as §3
Candida albicans [7] = experiment: Antimicrobial activity against fluconazole-resistant Candida albicans J18 after 24 hrs by serial dilution method; format: functional; details: J18, 24 h; outline: as §3
Candida albicans [8] = experiment: Antimicrobial activity against fluconazole-resistant Candida albicans 103 after 24 hrs by serial dilution method; format: functional; details: Candida albicans, 103, 24 h; outline: as §3
Candida albicans [9] = experiment: Antimicrobial activity against fluconazole-resistant Candida albicans J28 after 24 hrs by serial dilution method; format: functional; details: J28, 24 h; outline: as §3

Structure (SMILES) | MIC (Candida albicans [1]) | MIC (Candida parapsilosis) | MIC (Nakaseomyces glabratus) | MIC (Candida albicans [2]) | MIC (Cryptococcus neoformans) | MIC (Aspergillus fumigatus) | solubility [3] | MIC (Candida albicans [4]) | solubility [5] | MIC (Candida albicans [6]) | MIC (Candida albicans [7]) | MIC (Candida albicans [8]) | MIC (Candida albicans [9])
C[C@@H](N1CCc2sc(-c3ccncc3)cc2C1)[C@](O)(Cn1cncn1)c1ccc(F)cc1F | 2 µg/mL (≈ 4.28 µM) | 4 µg/mL (≈ 8.56 µM) | 8 µg/mL (≈ 17.1 µM) | 1 µg/mL (≈ 2.14 µM) | 4 µg/mL (≈ 8.56 µM) | > 32 µg/mL | – | – | – | – | – | – | –
C[C@@H](N1CCc2sc(-c3cccnc3)cc2C1)[C@](O)(Cn1cncn1)c1ccc(F)cc1F | 8 µg/mL (≈ 17.1 µM) | 4 µg/mL (≈ 8.56 µM) | 2 µg/mL (≈ 4.28 µM) | 1 µg/mL (≈ 2.14 µM) | 4 µg/mL (≈ 8.56 µM) | 32 µg/mL (≈ 68.4 µM) | – | – | – | – | – | – | –
C[C@@H](N1CCc2cc(Br)sc2C1)[C@](O)(Cn1cncn1)c1ccc(F)cc1F | 0.5 µg/mL (≈ 1.07 µM) | 2 µg/mL (≈ 4.26 µM) | 1 µg/mL (≈ 2.13 µM) | 1 µg/mL (≈ 2.13 µM) | 0.5 µg/mL (≈ 1.07 µM) | 32 µg/mL (≈ 68.2 µM) | – | – | – | – | – | – | –
C[C@@H](N1CCc2cc(-c3ccncc3)sc2C1)[C@](O)(Cn1cncn1)c1ccc(F)cc1F | 4 µg/mL (≈ 8.56 µM) | 2 µg/mL (≈ 4.28 µM) | 2 µg/mL (≈ 4.28 µM) | 1 µg/mL (≈ 2.14 µM) | 1 µg/mL (≈ 2.14 µM) | 32 µg/mL (≈ 68.4 µM) | – | – | – | – | – | – | –
C[C@@H](N1CCc2cc(-c3cccnc3)sc2C1)[C@](O)(Cn1cncn1)c1ccc(F)cc1F | 1 µg/mL (≈ 2.14 µM) | 1 µg/mL (≈ 2.14 µM) | 1 µg/mL (≈ 2.14 µM) | 0.5 µg/mL (≈ 1.07 µM) | 0.5 µg/mL (≈ 1.07 µM) | 8 µg/mL (≈ 17.1 µM) | – | – | – | – | – | – | –
C[C@@H](N1CCc2cc(-c3cncnc3)sc2C1)[C@](O)(Cn1cncn1)c1ccc(F)cc1F | 0.25 µg/mL (≈ 0.534 µM) | 0.5 µg/mL (≈ 1.07 µM) | 1 µg/mL (≈ 2.13 µM) | 0.5 µg/mL (≈ 1.07 µM) | 0.5 µg/mL (≈ 1.07 µM) | 16 µg/mL (≈ 34.1 µM) | – | – | – | – | – | – | –
C[C@@H](N1CCc2cc(-c3ccc(C#N)nc3)sc2C1)[C@](O)(Cn1cncn1)c1ccc(F)cc1F | 4 µg/mL (≈ 8.12 µM) | 4 µg/mL (≈ 8.12 µM) | 4 µg/mL (≈ 8.12 µM) | 2 µg/mL (≈ 4.06 µM) | 4 µg/mL (≈ 8.12 µM) | 32 µg/mL (≈ 65 µM) | – | – | – | – | – | – | –
C[C@@H](N1CCc2nc(-c3cncnc3)sc2C1)[C@](O)(Cn1cncn1)c1ccc(F)cc1F.Cl | – | – | – | – | – | – | 14800 µg/mL | – | – | – | – | – | –
CS(=O)(=O)O.C[C@@H](N1CCc2nc(-c3cncnc3)sc2C1)[C@](O)(Cn1cncn1)c1ccc(F)cc1F | – | – | – | – | – | – | 12000 µg/mL | – | – | – | – | – | –
C[C@@H](N1CCc2nc(-c3cncnc3)sc2C1)[C@](O)(Cn1cncn1)c1ccc(F)cc1F.Cc1ccc(S(=O)(=O)O)cc1 | – | – | – | – | – | – | 5800 µg/mL | – | – | – | – | – | –
C[C@@H](N1CCc2nc(-c3cncnc3)sc2C1)[C@](O)(Cn1cncn1)c1ccc(F)cc1F.O=S(=O)(O)O | – | – | – | – | – | – | 108000 µg/mL | – | – | – | – | – | –
Br.C[C@@H](N1CCc2nc(-c3cncnc3)sc2C1)[C@](O)(Cn1cncn1)c1ccc(F)cc1F | – | – | – | – | – | – | 12100 µg/mL | – | – | – | – | – | –
C[C@@H](N1CCc2nc(-c3cncnc3)sc2C1)[C@](O)(Cn1cncn1)c1ccc(F)cc1F.O=P(O)(O)O | – | – | – | – | – | – | 8330 µg/mL | – | – | – | – | – | –
C[C@@H](n1cnc2cc(Cl)ccc2c1=O)[C@](O)(Cn1cncn1)c1ccc(F)cc1F [ALBACONAZOLE] | ≤ 0.0312 µg/mL | 0.0156 µg/mL (≈ 0.0361 µM) | ≤ 0.0312 µg/mL | 0.0078 µg/mL (≈ 0.0181 µM) | ≤ 0.0312 µg/mL | 0.5 µg/mL (≈ 1.16 µM) | – | ≤ 0.0312 µg/mL | 1 µg/mL (≈ 2.32 µM) | 8 µg/mL (≈ 18.5 µM) | > 16 µg/mL | 4 µg/mL (≈ 9.26 µM) | ≤ 0.0312 µg/mL
C[C@@H]1[C@H](O)[C@@H](C)/C=C/C=C/C=C/C=C/C=C/C=C/C=C/[C@H](O[C@@H]2O[C@H](C)[C@@H](O)[C@H](N)[C@@H]2O)C[C@@H]2O[C@](O)(C[C@@H](O)C[C@@H](O)[C@H](O)CC[C@@H](O)C[C@@H](O)CC(=O)O[C@H]1C)C[C@H](O)[C@H]2C(=O)O [AMPHOTERICIN B] | 1 µg/mL (≈ 1.08 µM) | 0.5 µg/mL (≈ 0.541 µM) | 0.5 µg/mL (≈ 0.541 µM) | 1 µg/mL (≈ 1.08 µM) | 1 µg/mL (≈ 1.08 µM) | 4 µg/mL (≈ 4.33 µM) | – | – | – | – | – | – | –
C[C@@H](c1nc(-c2ccc(C#N)cc2)cs1)[C@](O)(Cn1cncn1)c1ccc(F)cc1F [RAVUCONAZOLE] | 0.0625 µg/mL (≈ 0.143 µM) | 0.125 µg/mL (≈ 0.286 µM) | ≤ 0.125 µg/mL | 0.0625 µg/mL (≈ 0.143 µM) | ≤ 0.0625 µg/mL | 1 µg/mL (≈ 2.29 µM) | – | – | 3 µg/mL (≈ 6.86 µM) | – | – | – | –
C[C@@H](c1ncncc1F)[C@](O)(Cn1cncn1)c1ccc(F)cc1F [VORICONAZOLE] | 0.0625 µg/mL (≈ 0.179 µM) | 0.125 µg/mL (≈ 0.358 µM) | ≤ 0.125 µg/mL | ≤ 0.0625 µg/mL | 0.0625 µg/mL (≈ 0.179 µM) | 2 µg/mL (≈ 5.73 µM) | 682 µg/mL (≈ 1950 µM) | 0.0625 µg/mL (≈ 0.179 µM) | 1260 µg/mL (≈ 3620 µM) | > 16 µg/mL | > 16 µg/mL | > 16 µg/mL | 0.0625 µg/mL (≈ 0.179 µM)
